Measured values as given in ChEMBL document CHEMBL1124096, “Potential anticonvulsants. 11. Synthesis and anticonvulsant activity of spiro[1,3-dioxolane-2,3'-indolin]-2'-ones and structural analogues” (J Med Chem, 1988).

Columns and labels:
[1] = Protective index (TD50/ED50) for MES test in mice; assay type: ADME, organism-based; conditions: mouse, in vivo; read-out: PI
In short: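 Protective index taken as TD50 (rotorod) divided by MES ED50. Both measured in Phase II at the time of peak effect, 0.25 h, after ip dosing.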

Mus musculus [2] = organism: Mus musculus; test: Phase II effective dose against mice for maximal electroshock seizure test (MES) for 0.25 hr of test time; assay type: functional
In short: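 Phase II quantification: time of peak effect first determined, then median effective dose in the MES test (corneal 60-cycle AC, 50 mA, 0.2 s) found at that time, 0.25 h. Compound given ip.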

[3] = Phase II effective dose against mice for toxicity test (TOX) for 0.25 hr of test time; assay type: organism-based; conditions: mouse, in vivo
In short: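 Phase II: time of peak neurologic toxicity first determined. Median toxic dose then found by rotorod (1-in. knurled rod, 6 rpm, 1 min) at that time, 0.25 h. Compound given ip.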

[4] = Ability to protect mice against electrically induced seizures (MES) at 100 mg/kg for 0.5 hr in Phase I; no. of animals protected/No. of animals tested= 0/3; assay type: functional, organism-based; parameters: dose 100 mg/kg
Mus musculus [5] = test: Ability to protect mice against neurotoxicity (rotarod test) at 300 mg/kg for 0.5 hr in Phase I; no. of animals protected/No. of animals tested 0/4; assay type: organism-based; parameters: dose 300 mg/kg; conditions: in vivo
[6] = Ability to protect mice against subcutaneous pentylenetetrazole seizures (sc-Met) threshold test at 300 mg/kg for 0.5 hr in Phase I; no. of animals protected/No. of animals tested= 0/1; assay type: functional, organism-based; parameters: dose 300 mg/kg
[7] = Ability to protect mice against electrically induced seizures (MES) at 300 mg/kg for 0.5 hr in Phase I; no. of animals protected/No. of animals tested= 0/1; assay type: functional, organism-based; parameters: dose 300 mg/kg
[8] = Ability to protect mice against subcutaneous pentylenetetrazole seizures (sc-Met) threshold test at 100 mg/kg for 0.5 hr in Phase I; no. of animals protected/No. of animals tested= 0/1; assay type: functional, organism-based; parameters: dose 100 mg/kg

| SMILES | selectivity ratio [1] | ED50 (Mus musculus [2]) [mg/kg] | TD50 at 0.25 h [3] [mg/kg] | further results |
| --- | --- | --- | --- | --- |
| O=C1Nc2ccccc2C12OCCCO2 | 1.67 | 110 | – | – |
| O=C1Nc2ccccc2C12OCCS2 (stereo unspecified) | 1.65 | 60.4 | – | – |
| COC1(OC)C(=O)Nc2ccccc21 | 2.47 | 82 | 203 | – |
| O=C1Nc2cccc(Cl)c2C12OCCO2 | 1.24 | 95.6 | 122 | – |
| O=C1Nc2cc(Cl)ccc2C12OCCO2 | 1.68 | 72 | 121 | – |
| O=C1N(Cc2ccccc2)c2ccccc2C12OCCO2 | – | – | – | Ratio [4]: no. of animals protected/No. of animals tested 0/4; Ratio (Mus musculus [5]): no. of animals protected/No. of animals tested 0/4; Ratio [6]: no. of animals protected/No. of animals tested 0/4; Ratio [7]: no. of animals protected/No. of animals tested 0/4; Ratio [8]: no. of animals protected/No. of animals tested 0/4 |
| O=C1Nc2ccccc2C12OCCO2 | 1.87 | 69.8 | 130 | – |
| CN1C(=O)C2(OCCO2)c2ccccc21 | 1.3 | 90.9 | 118 | – |
| O=C1N(CN2CCOCC2)c2ccccc2C12OCCO2 | 1.89 | 90 | 170 | – |
| O=C1Nc2ccccc2C12SCCS2 | – | 174 | – | – |
| O=C1Nc2ccc(Br)cc2C12OCCO2 | 1.87 | 46.1 | 86.5 | – |
| O=C1Nc2ccc(Cl)cc2C12OCCO2 | 2.28 | 28 | 63.7 | – |
| O=C1N(CN2CCCCC2)c2ccccc2C12OCCO2 | 1.39 | – | 187 | – |
